Assay results published in ChEMBL document CHEMBL3351525, “Synthesis of tripeptides containing D-Trp substituted at the indole ring, assessment of opioid receptor binding and in vivo central antinociception” (J Med Chem, 2014).
Active and inactive are the calls of the source. Where a SMILES comes first, the peptide text is derived from it. [ ]: non-standard residue; d: D form.

Experiments:
Mu-type opioid receptor = Mu-type opioid receptor (Homo sapiens, UniProt P35372); assay: Displacement of [3H]DAMGO from human mu opioid receptor expressed in HEK293 cells by scintillation counting; type: cell-based
Mus musculus [1] = assay: Antinociceptive activity in CD-1 mouse assessed as increase in tail-flick latency period at 20 mg/kg, ip at 15 mins by tail flick test; type: functional; conditions: for MPE: route intraperitoneal
Mus musculus [2] = assay: Antinociceptive activity in CD-1 mouse assessed as increase in tail-flick latency period at 20 mg/kg, ip at 30 mins by tail flick test; type: functional; conditions: for MPE: route intraperitoneal
Mus musculus [3] = assay: Toxicity in icv dosed CD-1 mouse assessed as locomotor activity; type: organism-based; conditions: in vivo, icv_or_intrathecal
Mus musculus [4] = assay: Toxicity in icv dosed CD-1 mouse assessed as circling behavior; type: organism-based; conditions: in vivo, icv_or_intrathecal
Mus musculus [5] = assay: Toxicity in icv dosed CD-1 mouse assessed as straub tail; type: organism-based; conditions: in vivo, icv_or_intrathecal
Mus musculus [6] = assay: Toxicity in icv dosed CD-1 mouse assessed as grooming; type: organism-based; conditions: in vivo, icv_or_intrathecal
[7] = molecular target: Delta-type opioid receptor (Homo sapiens, UniProt P41143); assay: Displacement of [3H]diprenorphine from human delta opioid receptor expressed in HEK293 cells by scintillation counting; type: cell-based
[8] = molecular target: Kappa-type opioid receptor (Homo sapiens, UniProt P41145); assay: Displacement of [3H]U69593 from human kappa opioid receptor expressed in HEK293 cells by scintillation counting; type: cell-based
Mus musculus [9] = assay: Antinociceptive activity in CD-1 mouse assessed as increase in tail-flick latency period at 40 mg/kg, ip at 30 mins by tail flick test; type: functional; conditions: route intraperitoneal
Mus musculus [10] = assay: Antinociceptive activity in ip dosed CD-1 mouse assessed as increase in tail-flick latency period at 30 mins by tail flick test; type: functional, organism-based
Outline: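 Tail immersed in 52 ± 0.5 °C water; withdrawal latency measured. Pre-treatment control latency recorded; mice not flicking within 5 s excluded. Vehicle or peptide given ip at 10, 20 or 40 mg/kg. Latency read at 5, 15, 30, 45 and 60 min post-dose, 10 s cutoff. Response expressed as % maximal possible effect (MPE%).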

Mus musculus [11] = assay: Antinociceptive activity in icv dosed CD-1 mouse assessed as increase in tail-flick latency period at 10 mins by tail flick test; type: functional, organism-based
Outline: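 Hot-water (52 ± 0.5 °C) tail-immersion test after icv injection at 2.5, 5 or 10 μg/mouse, compared with vehicle. Withdrawal latency measured with a 10 s cutoff. Response expressed as % maximal possible effect (MPE%).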

Mus musculus [12] = assay: Antinociceptive activity in CD-1 mouse assessed as increase in tail-flick latency period at 2.5 microg, icv at 10 mins by tail flick test; type: functional
Mus musculus [13] = assay: Antinociceptive activity in CD-1 mouse assessed as increase in tail-flick latency period at 5 microg, icv at 10 mins by tail flick test; type: functional
Mus musculus [14] = assay: Antinociceptive activity in CD-1 mouse assessed as increase in tail-flick latency period at 10 microg, icv at 10 mins by tail flick test; type: functional
[15] = Stability in mouse serum assessed as drug degradation after 3 hrs incubation; type: ADME; conditions: read-out: Drug degradation
Outline: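 Peptide incubated in mouse serum for 3 h; degradation assessed.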

Chain of Mu-type opioid receptor (P35372 whole entry): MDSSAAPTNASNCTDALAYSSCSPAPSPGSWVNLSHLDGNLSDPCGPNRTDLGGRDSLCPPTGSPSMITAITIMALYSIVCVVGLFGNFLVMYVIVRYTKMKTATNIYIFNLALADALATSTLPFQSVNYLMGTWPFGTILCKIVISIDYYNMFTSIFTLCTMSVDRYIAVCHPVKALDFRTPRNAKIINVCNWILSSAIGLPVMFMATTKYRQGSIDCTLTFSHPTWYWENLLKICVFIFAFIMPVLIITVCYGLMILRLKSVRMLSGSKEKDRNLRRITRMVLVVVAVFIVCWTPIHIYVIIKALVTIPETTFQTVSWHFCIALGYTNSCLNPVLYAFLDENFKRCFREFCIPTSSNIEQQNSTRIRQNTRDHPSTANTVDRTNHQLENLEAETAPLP
Chain of Delta-type opioid receptor (P41143 whole entry): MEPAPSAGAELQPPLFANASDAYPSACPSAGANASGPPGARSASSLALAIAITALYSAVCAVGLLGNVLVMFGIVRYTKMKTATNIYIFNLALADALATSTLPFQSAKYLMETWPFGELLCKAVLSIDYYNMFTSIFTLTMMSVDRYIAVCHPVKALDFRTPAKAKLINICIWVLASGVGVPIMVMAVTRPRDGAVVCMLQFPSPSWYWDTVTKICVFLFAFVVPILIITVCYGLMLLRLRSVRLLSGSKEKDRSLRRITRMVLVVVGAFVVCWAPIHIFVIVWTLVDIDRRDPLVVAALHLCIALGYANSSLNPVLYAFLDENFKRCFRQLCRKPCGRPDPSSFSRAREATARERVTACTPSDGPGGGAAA
Chain of Kappa-type opioid receptor (P41145 whole entry): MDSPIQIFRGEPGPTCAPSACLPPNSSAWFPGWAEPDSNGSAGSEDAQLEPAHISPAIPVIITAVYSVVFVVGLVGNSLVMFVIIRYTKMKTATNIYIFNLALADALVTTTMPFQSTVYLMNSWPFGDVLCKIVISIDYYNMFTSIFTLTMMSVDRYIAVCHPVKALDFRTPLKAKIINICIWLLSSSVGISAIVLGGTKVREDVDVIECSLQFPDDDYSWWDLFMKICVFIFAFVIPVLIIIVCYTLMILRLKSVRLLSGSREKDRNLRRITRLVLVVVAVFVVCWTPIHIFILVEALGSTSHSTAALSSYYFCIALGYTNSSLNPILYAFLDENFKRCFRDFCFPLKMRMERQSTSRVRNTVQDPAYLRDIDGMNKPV

SMILES	Ki (Mu-type opioid receptor)	Activity (Mus musculus [3])	Activity (Mus musculus [4])	Activity (Mus musculus [5])	Activity (Mus musculus [6])	Ki [7]	Ki [8]	further results
CC(=O)N[C@H](Cc1c[nH]c2c(C)cccc12)C(=O)N[C@@H](Cc1ccccc1)C(=O)NCC(N)=O	> 100000 nM	–	–	–	–	–	–	–
CC(=O)N[C@H](Cc1c[nH]c2ccccc12)C(=O)N[C@@H](Cc1ccccc1)C(=O)NCC(N)=O (Ac-[dW]-Phe-Gly-NH2)	–	Non-toxic	Non-toxic	Non-toxic	Non-toxic	–	–	MPE (Mus musculus [1]): 19%; MPE (Mus musculus [2]): 37%
CC(=O)N[C@H](Cc1c(C)[nH]c2ccccc12)C(=O)N[C@@H](Cc1ccccc1)C(=O)NCC(N)=O	314 nM	–	–	–	–	> 100000 nM	> 100000 nM	–
CC(=O)N[C@H](Cc1c[nH]c2ccc([N+](=O)[O-])cc12)C(=O)N[C@@H](Cc1ccccc1)C(=O)NCC(N)=O	51.9 nM	Non-toxic	Non-toxic	Non-toxic	Non-toxic	> 100000 nM	> 100000 nM	MPE (Mus musculus [9]): 48%; Activity (Mus musculus [10]): Dose-dependent effect; Activity (Mus musculus [11]): Dose-dependent effect; Activity (Mus musculus [12]): 25%; Activity (Mus musculus [13]): 49%; Activity (Mus musculus [14]): 47%; metabolised at 3 h [15]: 7%
CC(=O)N[C@H](Cc1c[nH]c2c(Br)cccc12)C(=O)N[C@@H](Cc1ccccc1)C(=O)NCC(N)=O	190 nM	–	–	–	–	> 100000 nM	> 100000 nM	–
O=C1CNC(=O)[C@H](Cc2ccccc2)NC(=O)[C@@H](Cc2c[nH]c3ccccc23)NC(=O)CNC(=O)[C@H](Cc2ccc(O)cc2)N1	3.6 nM	Non-toxic	Non-toxic	Non-toxic	Non-toxic	24 nM	> 100000 nM	MPE (Mus musculus [1]): 22%; MPE (Mus musculus [2]): 32%; metabolised at 3 h [15]: < 10%
CC(=O)N[C@H](Cc1c[nH]c2ccccc12)C(=O)N[C@@H](Cc1ccccc1)C(N)=O (Ac-[dW]-Phe-NH2)	–	Non-toxic	Non-toxic	Non-toxic	Non-toxic	–	–	Activity (Mus musculus [1]): inactive; Activity (Mus musculus [2]): inactive
CC(=O)N[C@H](Cc1c(C)[nH]c2c(Br)cccc12)C(=O)N[C@@H](Cc1ccccc1)C(=O)NCC(N)=O	4.03 nM	Non-toxic	Non-toxic	Non-toxic	Non-toxic	> 100000 nM	> 100000 nM	MPE (Mus musculus [1]): 33%; MPE (Mus musculus [2]): 32%
CC(=O)N[C@H](Cc1c[nH]c2ccc(Br)cc12)C(=O)N[C@@H](Cc1ccccc1)C(=O)NCC(N)=O	114 nM	–	–	–	–	> 100000 nM	> 100000 nM	–
CC(=O)N[C@H](Cc1c[nH]c2cc(Cl)ccc12)C(=O)N[C@@H](Cc1ccccc1)C(=O)NCC(N)=O	> 100000 nM	–	–	–	–	–	–	–

The next lines start with results.

Ki (Mu-type opioid receptor)	SMILES	Activity (Mus musculus [3])	Activity (Mus musculus [4])	Activity (Mus musculus [5])	Activity (Mus musculus [6])	Ki [7]	Ki [8]	further results
5.7 nM	CC(=O)N[C@H](Cc1c[nH]c2cc(F)ccc12)C(=O)N[C@@H](Cc1ccccc1)C(=O)NCC(N)=O	–	–	–	–	–	–	–
> 100000 nM	CC(=O)N[C@H](Cc1c[nH]c2ccc(F)cc12)C(=O)N[C@@H](Cc1ccccc1)C(=O)NCC(N)=O	–	–	–	–	–	–	–
> 100000 nM	CC(=O)N[C@H](Cc1c(C)[nH]c2ccc(Cl)cc12)C(=O)N[C@@H](Cc1ccccc1)C(=O)NCC(N)=O	–	–	–	–	–	–	–
20.8 nM	CC(=O)N[C@H](Cc1c[nH]c2ccc(Cl)cc12)C(=O)N[C@@H](Cc1ccccc1)C(=O)NCC(N)=O	–	–	–	–	–	–	–
426 nM	CC(=O)N[C@H](Cc1c[nH]c2ccc(C)cc12)C(=O)N[C@@H](Cc1ccccc1)C(=O)NCC(N)=O	–	–	–	–	> 100000 nM	> 100000 nM	–
